In ChEMBL document CHEMBL1641472, “Discovery of novel phenylpyridone derivatives as potent and selective MCH1R antagonists” (Bioorg Med Chem, 2011):
Calls of active or inactive are those of the source. No cut-off for these calls is given here.

Assays:
[1] = target: T1, Melanin-concentrating hormone receptor 1 (Homo sapiens, UniProt Q99705); assay: Antagonist activity at human MCHR1 expressed in CHO cells assessed as inhibition of MCH-induced intracellular calcium release by FLIPR assay; type: functional, cell-based
T1 sequence (Q99705 whole entry): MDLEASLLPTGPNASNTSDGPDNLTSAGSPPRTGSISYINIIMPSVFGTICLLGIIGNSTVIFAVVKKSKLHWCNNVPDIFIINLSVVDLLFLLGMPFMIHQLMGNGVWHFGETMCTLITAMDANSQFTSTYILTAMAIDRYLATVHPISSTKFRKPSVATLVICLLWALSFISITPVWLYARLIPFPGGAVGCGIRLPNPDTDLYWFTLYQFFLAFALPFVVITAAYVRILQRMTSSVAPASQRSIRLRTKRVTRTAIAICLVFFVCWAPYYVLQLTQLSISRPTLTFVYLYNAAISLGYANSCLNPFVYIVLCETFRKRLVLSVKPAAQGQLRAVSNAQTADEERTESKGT
Procedure, shortened: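 Agonist-induced intracellular calcium release measured by FLIPR in CHO cells stably expressing human MCH1R; antagonism taken as inhibition of the MCH-evoked signal.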

[2] = target: Voltage-gated inwardly rectifying potassium channel KCNH2 (Homo sapiens, UniProt Q12809); assay: Displacement of [35S]N-[(4R)-10-[(2R)-6-cyano-1,2,3,4-tetrahydro-2-naphthyl]-3,4-dihydro-4-hydroxyspiro[2H-1-benzopyran-2,40-piperidin]-6-yl]methanesulfonamide from human ERG expressed in HEK293 cells
Sequence of Voltage-gated inwardly rectifying potassium channel KCNH2 (Q12809 whole entry): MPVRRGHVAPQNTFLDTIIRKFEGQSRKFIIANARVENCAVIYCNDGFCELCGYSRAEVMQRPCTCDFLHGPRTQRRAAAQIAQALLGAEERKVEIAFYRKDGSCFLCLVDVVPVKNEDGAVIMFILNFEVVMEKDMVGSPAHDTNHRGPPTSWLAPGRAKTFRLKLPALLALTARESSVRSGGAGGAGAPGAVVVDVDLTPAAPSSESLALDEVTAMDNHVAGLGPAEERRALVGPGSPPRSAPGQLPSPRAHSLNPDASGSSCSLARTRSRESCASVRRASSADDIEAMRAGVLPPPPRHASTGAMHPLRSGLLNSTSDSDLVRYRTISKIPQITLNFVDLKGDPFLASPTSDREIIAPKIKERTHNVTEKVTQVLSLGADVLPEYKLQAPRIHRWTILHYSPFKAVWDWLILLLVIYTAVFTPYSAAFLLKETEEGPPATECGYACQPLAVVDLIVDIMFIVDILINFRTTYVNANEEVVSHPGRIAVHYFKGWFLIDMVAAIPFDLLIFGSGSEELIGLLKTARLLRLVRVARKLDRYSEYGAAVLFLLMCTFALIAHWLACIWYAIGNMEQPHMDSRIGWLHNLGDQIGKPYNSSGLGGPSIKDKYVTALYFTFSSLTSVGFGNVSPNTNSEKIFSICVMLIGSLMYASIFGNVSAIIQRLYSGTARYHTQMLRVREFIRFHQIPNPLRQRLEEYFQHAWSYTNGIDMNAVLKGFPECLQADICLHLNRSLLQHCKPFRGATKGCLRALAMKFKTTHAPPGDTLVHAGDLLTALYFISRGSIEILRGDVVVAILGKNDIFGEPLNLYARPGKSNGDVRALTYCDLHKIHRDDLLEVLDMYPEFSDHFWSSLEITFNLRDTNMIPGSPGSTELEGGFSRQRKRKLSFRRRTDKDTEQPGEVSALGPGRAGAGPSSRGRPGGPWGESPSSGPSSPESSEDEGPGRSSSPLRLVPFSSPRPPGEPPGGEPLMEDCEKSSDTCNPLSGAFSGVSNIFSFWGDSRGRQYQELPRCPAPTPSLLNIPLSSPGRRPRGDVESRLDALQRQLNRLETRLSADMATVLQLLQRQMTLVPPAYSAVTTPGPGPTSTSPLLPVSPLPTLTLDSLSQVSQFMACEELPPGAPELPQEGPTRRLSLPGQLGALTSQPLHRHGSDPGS

[3] = target: T1, Melanin-concentrating hormone receptor 1; assay: Displacement of [125I]MCH from human MCHR1 expressed in CHO cells by competition binding assay; type: cell-based
Procedure, shortened: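 Competition binding against [¹²⁵I]-MCH radioligand on membranes from CHO cells expressing human MCH1R; IC50 values are means of two experiments.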

[4] = Drug level in Sprague-Dawley rat plasma at 10 mg/kg, po after 2 hrs; type: ADME, organism-based; set-up: dose 10 mg/kg, route oral; settings: read-out: Drug uptake
[5] = Ratio of drug level in brain to plasma in Sprague-Dawley rat plasma at 10 mg/kg, po after 2 hrs; type: ADME, organism-based; set-up: dose 10 mg/kg, route oral
Brain = assay: Drug level in Sprague-Dawley rat brain measured per gram of tissue at 10 mg/kg, po after 2 hrs; type: ADME, organism-based; set-up: dose 10 mg/kg, route oral; settings: in vivo
[6] = Drug level in Sprague-Dawley rat cerebrospinal fluid at 10 mg/kg, po after 2 hrs; type: ADME, organism-based; set-up: dose 10 mg/kg, route oral; settings: read-out: Drug uptake
Mus musculus [7] = assay: Suppression of spontaneous food intake in diet-induced obese C57BL/6 mouse model at 30 mg/kg, po after 24 hrs; type: functional
Procedure, shortened: (§1)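 Established DIO mice on high-fat diet given a single oral dose (3, 10, 30 mg/kg) 1–2 h before dark onset, after recording daily intake and body weight; food intake measured 24 h post-dose versus vehicle group.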

Mus musculus [8] = assay: Antiobese effect in diet-induced obese C57BL/6 mouse model assessed as loss of body weight at 3 mg/kg, po QD for 1.5 months; type: functional
Procedure, shortened: (§2)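 Established high-fat-fed DIO mice dosed orally once daily at 3, 10 or 30 mg/kg for 1.5 months, each dose given 1–2 h before dark period after daily food intake and body weight recording; body weight change at end of treatment versus vehicle controls, mean ± SEM.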

Mus musculus [9] = assay: Antiobese effect in diet-induced obese C57BL/6 mouse model assessed as loss of body weight at 10 mg/kg, po QD for 1.5 months; type: functional; procedure, shortened: as §2
Mus musculus [10] = assay: Suppression of spontaneous food intake in diet-induced obese C57BL/6 mouse model at 10 mg/kg, po after 24 hrs; type: functional; procedure, shortened: as §1
Mus musculus [11] = assay: Suppression of spontaneous food intake in diet-induced obese C57BL/6 mouse model at 3 mg/kg, po after 24 hrs; type: functional; procedure, shortened: as §1
Mus musculus [12] = assay: Antiobese effect in diet-induced obese C57BL/6 mouse model assessed as loss of body weight at 30 mg/kg, po QD for 1.5 months; type: functional; procedure, shortened: as §2
Mus musculus [13] = assay: Suppression of spontaneous food intake in diet-induced obese C57BL/6 mouse model treated orally chronic administration QD for 1.5 months after 24 hrs; type: functional, organism-based
Mus musculus [14] = assay: Suppression of spontaneous food intake in diet-induced obese C57BL/6 mouse model treated orally after 24 hrs; type: functional, organism-based; procedure, shortened: as §1

SMILES | IC50 [1] [µM] | IC50 [3] [µM] | also measured
CCN(CC)CCOc1ccc(-n2ccc(OCc3ccccc3)cc2=O)cc1 | 0.024 | 0.0066 | IC50 [2]: 9.8 µM
CCN(CC)CCN(C)c1ccc(-n2ccc(OCc3ccccc3)cc2=O)cc1 | – | 0.016 | IC50 [2]: 1.7 µM
CN(C)CC1CCc2cc(NC(=O)c3ccc(-c4ccc(F)cc4)cc3)ccc2C1 (stereo not given) | – | – | Activity (Mus musculus [7]): Active
CN1CCCCC1COc1ccc(-n2ccc(OCc3ccccc3)cc2=O)cc1 (stereo not given) | – | 0.018 | –
CN(C)CCOc1ccc(-n2ccc(OCc3ccccc3)cc2=O)cc1 | 0.018 | – | IC50 [2]: > 10 µM
O=c1cc(Oc2ccc(F)cc2)ccn1-c1ccc(OCCN2CCCCC2)cc1 | – | > 1 | –
CC(C)N(CCOc1ccc(-n2ccc(OCc3ccccc3)cc2=O)cc1)C(C)C | 0.022 | 0.0051 | –
O=c1cc(-c2ccc(F)cc2)ccn1-c1ccc(OCCN2CCCCC2)cc1 | – | > 1 | –
CN(C)CC(C)(C)Oc1ccc(-n2ccc(OCc3ccccc3)cc2=O)cc1 | – | 0.18 | –
CN1CCC(Oc2ccc(-n3ccc(OCc4ccccc4)cc3=O)cc2)C1 (stereo not given) | – | 0.018 | IC50 [2]: > 10 µM
CN1CCCC1COc1ccc(-n2ccc(OCc3ccccc3)cc2=O)cc1 (stereo not given) | 0.023 | 0.012 | –
CCN(CC)CCN(C(=O)OC)c1ccc(-n2ccc(OCc3ccccc3)cc2=O)cc1 | – | > 1 | –
CC(CN(C)C)Oc1ccc(-n2ccc(OCc3ccccc3)cc2=O)cc1 (stereo not given) | – | 0.051 | –

Now from value to compound, other results behind:

IC50 [1] [µM] | IC50 [3] [µM] | SMILES | also measured
0.017 | 0.0014 | O=c1cc(OCc2ccc(Cl)cc2)ccn1-c1ccc(OCCN2CCCC2)cc1 | concentration at 2 h [4]: 470 nM; Kp at 2 h [5]: 3.6; Drug uptake (Brain): 1.67 nmol/g; concentration at 2 h [6]: 10 nM
0.023 | – | O=c1cc(OCc2ccc(F)cc2)ccn1-c1ccc(OCCN2CCCC2)cc1 | Activity (Mus musculus [7]): 19%; concentration at 2 h [4]: 1000 nM; Activity (Mus musculus [8]): 4%; Activity (Mus musculus [9]): 11%; Activity (Mus musculus [10]): 13%; Activity (Mus musculus [11]): 6%; Activity (Mus musculus [12]): 21%; Kp at 2 h [5]: 2.4; Activity (Mus musculus [13]): Dose-dependent effect; Drug uptake (Brain): 2.4 nmol/g; Activity (Mus musculus [14]): Dose-dependent effect; concentration at 2 h [6]: 55 nM
0.022 | 0.0059 | O=c1cc(OCc2cccc(F)c2)ccn1-c1ccc(OCCN2CCCC2)cc1 | –
0.019 | – | O=c1cc(OCc2ccccc2)ccn1-c1ccc(OCCN2CCCCC2)cc1 | concentration at 2 h [4]: 200 nM; Kp at 2 h [5]: 3.8; Drug uptake (Brain): 0.76 nmol/g
0.034 | 0.024 | O=c1cc(OCc2ccccc2)ccn1-c1ccc(OCCN2CCOCC2)cc1 | IC50 [2]: > 10 µM
0.011 | – | COc1ccc(COc2ccn(-c3ccc(OCCN4CCCC4)cc3)c(=O)c2)cc1 | –
0.049 | 0.0067 | O=c1cc(OCc2ccc(C(F)(F)F)cc2)ccn1-c1ccc(OCCN2CCCC2)cc1 | –
– | 0.64 | O=c1cc(OCc2ccc(-c3ccccc3)cc2)ccn1-c1ccc(OCCN2CCCC2)cc1 | –
– | 0.012 | O=c1cc(OCc2ccccc2Cl)ccn1-c1ccc(OCCN2CCCC2)cc1 | –
– | 0.15 | O=c1cc(OCCOc2ccc(F)cc2)ccn1-c1ccc(OCCN2CCCC2)cc1 | –
0.175 | 0.0077 | O=c1cc(OCc2ccc3ccccc3c2)ccn1-c1ccc(OCCN2CCCC2)cc1 | –
0.03 | 0.0087 | O=c1cc(OCc2ccccc2F)ccn1-c1ccc(OCCN2CCCC2)cc1 | IC50 [2]: 4.3 µM
– | 0.65 | O=c1cc(OCCc2ccc(F)cc2)ccn1-c1ccc(OCCN2CCCC2)cc1 | –
